In paper PMC3544975 (Biochemical and biophysical research communications, 2012):
Read-outs that look alike come from different tables or passages of the source.

Assays:
human PMK [1] = target: T1, human PMK (Homo sapiens, UniProt Q15126); settings: read-out: affinity of natural substrates; cited from earlier work
T1 sequence (Q15126 1-192): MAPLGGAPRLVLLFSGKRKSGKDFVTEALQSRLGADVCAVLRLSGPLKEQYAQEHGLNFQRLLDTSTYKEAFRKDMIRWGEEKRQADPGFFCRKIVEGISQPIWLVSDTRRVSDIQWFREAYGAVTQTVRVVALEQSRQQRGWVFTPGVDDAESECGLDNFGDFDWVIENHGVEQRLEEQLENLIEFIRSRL

human PMK [2] = target: T1, human PMK; test: Fluorescence titration; assay type: binding
How it was run: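 N-terminally His6-tagged human PMK was expressed in E. coli BL21(DE3) Rosetta and purified on Ni-Sepharose. Titration used 5 µM PMK in 20 mM potassium phosphate, 5 mM DTT, 100 mM KCl, 10% glycerol, pH 6.5, at 25 °C. Excitation was 295 nm, with emission recorded over 300–400 nm. The bound-minus-free intensity difference was fitted against ligand concentration to a one-site specific binding equation.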

SMILES | Kd (human PMK [1]) [µM] | Kd (human PMK [2]) [µM]
Nc1ncnc2c1ncn2[C@@H]1O[C@H](COP(=O)(O)OP(=O)(O)O)[C@@H](O)[C@H]1O [ADP, adenosine diphosphate] | 19.9 ± 9 | –
Nc1ncnc2c1ncn2[C@@H]1O[C@H](COP(=O)(O)OP(=O)(O)OP(=O)(O)O)[C@@H](O)[C@H]1O [ATP, adenosine-5'-triphosphate] | 29 ± 6 | –
O=c1cc(-c2ccc(O)c(O)c2)oc2cc(O)cc(O)c12 [luteolin] | – | 61 ± 19.5
